Source: PubChem BioAssay
Only some compounds are listed: those with a hit (about 3.7% of all), similar ones and a draw of the others.
KCNQ1 inh: inhibitors of human KCNQ1 channel, primary screen, cell-based, thallium flux, high-throughput; CHO-K1 KCNQ1, FluxOR thallium flux fluorescence; stronger effect = higher value; B-score at 10 µM; 310,000 compounds, 1.3% hits; AID 2642, 2010;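 active means compounds whose thallium flux B-score, printed positive for inhibition, exceeds three library SD while starting fluorescence stays within three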;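 further: channel opened by potassium depolarization with thallium stimulus after 20 min compound exposure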
KCNQ1 act: potentiators or activators of KCNQ1 channel, primary screen, cell-based, thallium flux, high-throughput; Potassium voltage-gated channel subfamily KQT member 1 (Homo sapiens), P51787; CHO-K1 KCNQ1, thallium flux FluxOR fluorescence; stronger effect = higher value; 310,000 compounds, 0.35% hits; AID 2648, 2010; B-score at 10 µM;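 active means fluorescence ratio B-score, a plate-corrected score, at least three library SD, with initial intensity B-score within 5 SD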
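Assay system: CHO-K1 cells stably expressing KCNQ1. Medium: assay buffer for compound exposure, DMSO matched across wells. Timing: 37 °C overnight plating, 90-min dark dye load, 20-min compound pretreatment. Signal: kinetic FluxOR fluorescence, 10 s baseline plus 110 s post-stimulus.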
KCNK9 inh: KCNK9 potassium channel inhibitors, primary screen, HEK293 cells, thallium flux; Potassium channel subfamily K member 9 (Homo sapiens), Q9NPC2; FluxOR thallium flux fluorescence; stronger effect = lower value; B-score at 10 µM; 310,000 compounds, 1.2% hits; AID 488922, 2010;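 active means ratio B-score over 3 SD below the library mean, with starting fluorescence within 5 SD of its mean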;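 further: negative B-score means less thallium flux so channel inhibition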
Kir21 inh: inhibitors of mouse Kir2.1 inward-rectifier potassium channel. Inward rectifier potassium channel 2 (Mus musculus), P35561. HEK293-Kir2.1, FluxOR thallium flux fluorescence; stronger effect = lower value. B-score at 10 µM. 310,000 compounds, 0.85% hits. AID 1672, 2009;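 active means fluorescence ratio B-score at or below minus 3 SD of library scores, with starting-brightness B-score within 2 SD, cut at about -4.2 in these data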;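 further: channel flux triggered by added potassium and thallium sulfate stimulus; B-score of peak minus minimum fluorescence over baseline after thallium stimulus; more negative B-score means stronger Kir2.1 block with less thallium influx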
Target sequence (P35561 whole entry, looked up): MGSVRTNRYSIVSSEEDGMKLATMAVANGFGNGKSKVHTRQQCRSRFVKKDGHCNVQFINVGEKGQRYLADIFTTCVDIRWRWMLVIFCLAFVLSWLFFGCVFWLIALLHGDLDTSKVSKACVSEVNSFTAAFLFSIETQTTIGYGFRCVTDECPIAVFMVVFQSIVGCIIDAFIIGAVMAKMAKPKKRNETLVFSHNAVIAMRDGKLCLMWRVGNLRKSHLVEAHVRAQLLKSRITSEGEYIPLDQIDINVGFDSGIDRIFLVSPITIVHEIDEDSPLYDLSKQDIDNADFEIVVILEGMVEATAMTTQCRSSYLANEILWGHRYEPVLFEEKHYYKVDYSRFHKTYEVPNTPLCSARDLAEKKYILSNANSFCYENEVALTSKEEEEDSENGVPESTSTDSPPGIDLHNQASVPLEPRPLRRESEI
hERG protect: hERG rescue from dofetilide block, primary screen, cell-based, CHO-hERG, FluxOR thallium flux, dofetilide IC70. Voltage-gated inwardly rectifying potassium channel KCNH2 (Homo sapiens), Q12809. 310,000 compounds, 0.51% hits. AID 1511, 2009. activation (rescue from dofetilide block), less the hit threshold, % at 10 µM. dofetilide IC70 present;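 active means activation above the mean of controls blocked by dofetilide plus 5 SD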;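 further: thallium influx through hERG after potassium depolarization seen as dye fluorescence rise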
KCNK3 inh: human KCNK3 channel inhibitors, primary screen, CHO cells, FluxOR thallium flux, B-score | Potassium channel subfamily K member 3 (Homo sapiens), O14649 | FluxOR fluorescence; stronger effect = lower value | B-score at 10 µM | 340,000 compounds, 0.84% hits;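 active means B-score under library mean minus 4 SD, starting fluorescence ratio at most library mean plus 5 SD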;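 further: more negative B-score means stronger inhibition of thallium flux through KCNK3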
KCNK3 confirm: retest of human KCNK3 channel inhibitors, confirmation, CHO cells, FluxOR thallium flux, triplicate; ratio percent of control, % at 10 µM; FluxOR fluorescence; 0% buffer, 100% carvedilol maximal block; 2,400 compounds, 99% hits; shares compounds with KCNK3 inh; AID 651638, 2012;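 active means ratio percent of control, averaged over triplicates, above buffer control mean plus 5 SD, cut at about 64% in these data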;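 further: ratio is the fluorescence rise from min to max over baseline after thallium stimulus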
KCNK3 noninduced: thallium flux inhibition in non-induced cells, primary screen, counter-screen for KCNK3 inhibitor project, cell-based, non-induced KCNK3 line, FluxOR thallium, triplicate; 2,400 compounds, 40% hits; non-induced KCNK3 parental cells; stronger effect = lower value; shares compounds with KCNK3 inh; thallium flux ratio (lower = more inhibition) at 10 µM;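 active means thallium flux ratio, averaged over three wells, more than 5 SD below the buffer control mean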;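 further: host cells are CHO cells without KCNK3 induction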
Large screens that a line does not name were inactive (follow-up assays come after a bar, where shown).

CCC(C(=O)O)P(=O)(c1ccc(Cl)cc1)c1ccc(Cl)cc1 (stereo not given)	none
CCCCc1nn(-c2cc(Cl)ccc2OC)c2c1C(=O)CC(C)(C)C2	KCNK3 inh -10 | KCNK3 confirm 92 | KCNK3 noninduced inactive
C/C(=N\OC(=O)NC1CCCCC1)c1sc(-c2ccccc2)nc1C	KCNK3 inh -11 | KCNK3 confirm 113 | KCNK3 noninduced 0.14
CC(C)Oc1ccc(C2CC(=O)N(c3cccc(Br)c3)C2=O)cc1 (stereo not given)	none
CC(C)N(CCCNC(=O)c1nn(C)c2c1CS(=O)(=O)c1ccccc1-2)Cc1ccccc1	none
O=C(CC(c1ccccc1)c1ccccc1O)NCc1ccccc1 (stereo not given)	KCNK3 inh -8.8 | KCNK3 confirm 95 | KCNK3 noninduced inactive
CCCCS(=O)(=O)Nc1ccc2cn[nH]c2c1	none
O=C(COC(=O)c1cc(S(=O)(=O)N2CCc3ccccc3C2)ccc1Cl)NCc1ccco1	KCNK3 inh -9.4 | KCNK3 confirm 97 | KCNK3 noninduced inactive
CC1=CCC2C(=O)N(c3ccccc3OC(=O)c3ccccc3F)C(=O)C2C1 (stereo not given)	none
Clc1ncnc2scc(-c3ccccc3)c12	none
COc1ccc(-c2[nH]ncc2N=Nc2ccccc2)cc1	KCNK3 inh -9.2 | KCNK3 confirm 88 | KCNK3 noninduced inactive
Cc1ccnc(NC(=O)C2CCN(S(=O)(=O)c3ccc(C)c(C)c3)CC2)c1	none
CCCc1cc(C(=O)Cc2ccc(C(=O)OCC)o2)c(O)cc1O	KCNK9 inh -16.9, KCNK3 inh -11.2 | KCNK3 confirm 104.3 | KCNK3 noninduced 0.133
Cc1ccc(/C=C2\C(=O)ON=C2c2ccccc2)o1	none
COCCn1c(SCc2ccc(C(=O)OC)o2)nc2cc(Cl)ccc2c1=O	KCNK9 inh -7.4, KCNK3 inh -9.8 | KCNK3 confirm 126 | KCNK3 noninduced inactive
Cc1cc(C(=O)CSc2nnnn2-c2ccccc2)c(C)n1-c1ccc2c(c1)OCO2	none
CCOC(=O)c1ccc(Oc2ccc(C(F)(F)F)cn2)cc1	none
CCCCNc1oc(-c2cccs2)nc1S(=O)(=O)c1ccccc1	KCNK3 inh -9.5 | KCNK3 confirm 127 | KCNK3 noninduced 0.13
COc1ccc(/C=N/NC(=O)CN2CCSCC2)c(OC)c1	none
Cc1cc(C(=O)Cn2nnc3ccccc3c2=O)c(C)n1Cc1cccs1	KCNK3 inh -9.1 | KCNK3 confirm 111 | KCNK3 noninduced inactive
O=C(COc1ccc(Br)cc1)N1CCc2ccccc2C1	none
Cc1ccc(S(=O)(=O)N(Cc2cc3cccc(C)c3[nH]c2=O)c2ccccc2)cc1	none
CCn1c(SCc2cccc(OC)c2)nc2ccccc2c1=O	KCNK3 inh -10 | KCNK3 confirm 128 | KCNK3 noninduced 0.13
OC1(c2ccc(OC(F)F)cc2)CSC(=Nc2cccnc2)N1Cc1ccco1 (stereo not given)	KCNK3 inh -11 | KCNK3 confirm 97 | KCNK3 noninduced inactive
COc1ccc(C(=O)CC(Nc2ccc([N+](=O)[O-])cc2)c2ccc(Cl)cc2)cc1 (stereo not given)	KCNQ1 inh 12, KCNK9 inh -6.66, KCNK3 inh -9.14 | KCNK3 confirm 132.0 | KCNK3 noninduced 0.135
CC1CCC2C(=O)N(c3cccc(C(=O)Nc4ccccc4Cl)c3)C(=O)C2C1 (stereo not given)	none
N#Cc1sc2nc(-c3cccs3)cc(-c3ccc(Cl)cc3)c2c1N	KCNK9 inh -7, KCNK3 inh -14 | KCNK3 confirm 132 | KCNK3 noninduced inactive
CC(C)CC(C(=O)NC1CCCC1)N(Cc1cccs1)C(=O)c1snc(C(N)=O)c1N (stereo not given)	none
NS(=O)(=O)c1cccc(NS(=O)(=O)c2ccc(/C=C/C(=O)OCC(=O)c3ccccc3)cc2)c1	none
CCOC(=O)c1ccc(N2C(=O)c3n[nH]c(C)c3C2c2ccccc2)cc1 (stereo not given)	none
Cc1cccc(C)c1OCc1cc(C(=O)N2CCCC2c2nonc2C)no1 (stereo not given)	KCNK3 inh -9.4 | KCNK3 confirm 108 | KCNK3 noninduced inactive
CCN(CC)C(=O)Oc1nnc(SC(C)C)n1-c1ccc(Cl)cc1	KCNK3 inh -9.6 | KCNK3 confirm 86 | KCNK3 noninduced inactive
COc1ccccc1C1(CC(=O)Nc2nccs2)CCOC(C(C)C)C1 (stereo not given)	none
Cc1c(C(=O)Nc2ccc(Cl)cc2)c2ccccn2c1CCc1ccncc1	KCNK3 inh -9.7 | KCNK3 confirm 109 | KCNK3 noninduced 0.14
CCC1Cc2c(nc(N)c3c(N)nc(N4CCCCC4)c(C#N)c23)O1 (stereo not given)	KCNK3 inh -9.6 | KCNK3 confirm 97 | KCNK3 noninduced inactive
COc1ccc(-c2ccc([C@H]3[C@@H]4C=CCC[C@@]4(C)C(=O)N3Cc3ccccc3)c(F)c2)cc1OC	none
Cc1ccc(CNC(=O)CS(=O)(=O)c2cn(CC(=O)N3CCOCC3)c3ccccc23)cc1	none
Cc1cccc(C(=O)O/N=C(\c2ccccc2)c2cccnc2)c1	KCNK3 inh -8.9 | KCNK3 confirm 102 | KCNK3 noninduced inactive
CC(=O)Nc1oc(-c2cccc3ccccc23)nc1C#N	none (no result: KCNQ1 inh, KCNQ1 act, KCNK9 inh, Kir21 inh, hERG protect)
CC1Sc2ccc(S(=O)(=O)N(C)Cc3ccccc3)cc2NC1=O (stereo not given)	KCNK3 inh -10.3 | KCNK3 confirm 93.3 | KCNK3 noninduced inactive
Cc1ccc(C)c(OCC(=O)Nc2ccccc2N2CCCC2)c1	KCNK3 inh -10.3 | KCNK3 confirm 104.0 | KCNK3 noninduced inactive
O=c1c2ccccc2nc(SCc2nnc(-c3ccccc3Br)o2)n1-c1ccccc1	KCNK9 inh -6.9, KCNK3 inh -12 | KCNK3 confirm 117 | KCNK3 noninduced inactive
CC(=O)C1=C(C)NC(SCC(=O)c2ccc(Cl)c(Cl)c2)=C(C#N)C1c1ccco1 (stereo not given)	KCNK9 inh -7.8, KCNK3 inh -11 | KCNK3 confirm 125 | KCNK3 noninduced 0.16
Cc1ccc(Cl)cc1NS(=O)(=O)c1ccccc1	none (no result: KCNQ1 inh, KCNQ1 act, KCNK9 inh, Kir21 inh, hERG protect)
CCOC(=O)c1sc2nc(C)nc(N3CCCCC3C)c2c1C (stereo not given)	KCNK3 inh -8.8 | KCNK3 confirm 90 | KCNK3 noninduced 0.15
